Data as given in ChEMBL document CHEMBL1765029, “Synthesis and biological evaluation of estradiol linked pyrrolo[2,1-c][1,4]benzodiazepine (PBD) conjugates as potential anticancer agents” (2011).
The source made the active and inactive calls. The calls are words filed in the database; no cut-off is given here.

System: MCF7
Assay: Cytotoxicity against human MCF7 cells at 4 uM after 24 hrs by MTT assay
Format: functional, cell-based
Outline: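 MCF-7 cells seeded at 10,000 per well, incubated overnight, then treated at 4 µM for 24 h; DMSO control. Medium replaced with MTT, 2 h at 37 °C. Formazan solubilised in extraction buffer, absorbance read at 570 nm, expressed as percent viability.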

Row | Compound | Activity
1 | C[C@]12CC[C@@H]3c4ccc(O)cc4CC[C@H]3[C@@H]1CC[C@@H]2O [ESTRADIOL] | Active
2 | COc1cc2c(cc1OCc1cn(CCCCCOc3ccc4c(c3)CC[C@@H]3[C@@H]4CC[C@]4(C)[C@@H](O)CC[C@@H]34)nn1)N=C[C@@H]1CC(F)(F)CN1C2=O | Active

System: MCF7
Assay: Cytotoxicity against human MCF7 cells by sulforhodamine B method
Format: functional

Row | Compound | GI50 [nM]
3 | COc1cc2c(cc1OCc1cn(CCCCCOc3ccc4c(c3)CC[C@@H]3[C@@H]4CC[C@]4(C)[C@@H](O)CC[C@@H]34)nn1)N=C[C@@H]1CC(F)(F)CN1C2=O | 110

System: A549
Assay: Cytotoxicity against human A549 cells by sulforhodamine B method
Format: functional

Row | Compound | GI50 [nM]
4 | COc1cc2c(cc1OCc1cn(CCCCCOc3ccc4c(c3)CC[C@@H]3[C@@H]4CC[C@]4(C)[C@@H](O)CC[C@@H]34)nn1)N=C[C@@H]1CC(F)(F)CN1C2=O | 170

System: ZR-75-1
Assay: Cytotoxicity against human ZR-75-1 cells by sulforhodamine B method
Format: functional

Row | Compound | GI50 [nM]
5 | COc1cc2c(cc1OCc1cn(CCCCCOc3ccc4c(c3)CC[C@@H]3[C@@H]4CC[C@]4(C)[C@@H](O)CC[C@@H]34)nn1)N=C[C@@H]1CC(F)(F)CN1C2=O | 180

System: MCF7
Assay: Cell cycle arrest in human MCF7 cells assessed as accumulation at S phase using propidium iodide staining at 4 uM after 24 hrs by flow cytometry
Format: functional
Outline: (§1)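 MCF-7 cells (5 × 10⁵ per 60 mm dish) grown 24 h, then exposed to 4 µM compound for a further 24 h; DMSO-treated control. Cells trypsinised, fixed in ice-cold 70% ethanol at 4 °C for 30 min, RNase-treated (1 mg/mL, 37 °C, 30 min), stained with propidium iodide/citrate/Triton X-100. DNA content read on 20,000 events by flow cytometry; percent cells per phase reported.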

Row | Compound | Activity [%]
6 | C[C@]12CC[C@@H]3c4ccc(O)cc4CC[C@H]3[C@@H]1CC[C@@H]2O [ESTRADIOL] | 25.26
7 | COc1cc2c(cc1OCc1cn(CCCCCOc3ccc4c(c3)CC[C@@H]3[C@@H]4CC[C@]4(C)[C@@H](O)CC[C@@H]34)nn1)N=C[C@@H]1CC(F)(F)CN1C2=O | 22.3

System: KB
Assay: Cytotoxicity against human KB cells by sulforhodamine B method
Format: functional

Row | Compound | GI50 [nM]
8 | COc1cc2c(cc1OCc1cn(CCCCCOc3ccc4c(c3)CC[C@@H]3[C@@H]4CC[C@]4(C)[C@@H](O)CC[C@@H]34)nn1)N=C[C@@H]1CC(F)(F)CN1C2=O | 190

System: HOP-62
Assay: Cytotoxicity against human HOP62 cells by sulforhodamine B method
Format: functional

Row | Compound | GI50 [nM]
9 | COc1cc2c(cc1OCc1cn(CCCCCOc3ccc4c(c3)CC[C@@H]3[C@@H]4CC[C@]4(C)[C@@H](O)CC[C@@H]34)nn1)N=C[C@@H]1CC(F)(F)CN1C2=O | 190

System: not listed separately
Assay: Cytotoxicity against human DWD cells by sulforhodamine B method
Format: functional

Row | Compound | GI50 [nM]
10 | COc1cc2c(cc1OCc1cn(CCCCCOc3ccc4c(c3)CC[C@@H]3[C@@H]4CC[C@]4(C)[C@@H](O)CC[C@@H]34)nn1)N=C[C@@H]1CC(F)(F)CN1C2=O | 180

System: not listed separately
Assay: Cytotoxicity against human Gurav cells by sulforhodamine B method
Format: functional

Row | Compound | GI50 [nM]
11 | COc1cc2c(cc1OCc1cn(CCCCCOc3ccc4c(c3)CC[C@@H]3[C@@H]4CC[C@]4(C)[C@@H](O)CC[C@@H]34)nn1)N=C[C@@H]1CC(F)(F)CN1C2=O | 190

System: MCF7
Assay: Cell cycle arrest in human MCF7 cells assessed as accumulation at G2/M phase using propidium iodide staining at 4 uM after 24 hrs by flow cytometry
Format: functional
Outline: as §1

Row | Compound | Activity [%]
12 | C[C@]12CC[C@@H]3c4ccc(O)cc4CC[C@H]3[C@@H]1CC[C@@H]2O [ESTRADIOL] | 23.8
13 | COc1cc2c(cc1OCc1cn(CCCCCOc3ccc4c(c3)CC[C@@H]3[C@@H]4CC[C@]4(C)[C@@H](O)CC[C@@H]34)nn1)N=C[C@@H]1CC(F)(F)CN1C2=O | 21.8

System: PC-3
Assay: Cytotoxicity against human PC3 cells by sulforhodamine B method
Format: functional

Row | Compound | GI50 [nM]
14 | COc1cc2c(cc1OCc1cn(CCCCCOc3ccc4c(c3)CC[C@@H]3[C@@H]4CC[C@]4(C)[C@@H](O)CC[C@@H]34)nn1)N=C[C@@H]1CC(F)(F)CN1C2=O | 170

System: MCF7
Assay: Reduction in Cdk1 protein level in human MCF7 cells at 4 uM after 24 hrs by Western blot analysis
Format: functional, cell-based
Outline: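 MCF-7 cells (5 × 10⁵ per 60 mm dish) grown 24 h, then treated at 4 µM for 24 h. Lysis in ice-cold RIPA buffer with protease/phosphatase inhibitors; protein measured by Bradford. Fifty µg per lane resolved on 12% SDS-PAGE and transferred to PVDF. Blocked 2 h, primary antibody overnight at 4 °C, chemiluminescent detection; β-actin as loading control.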

Row | Compound | Activity
15 | C[C@]12CC[C@@H]3c4ccc(O)cc4CC[C@H]3[C@@H]1CC[C@@H]2O [ESTRADIOL] | Active

System: COLO 205
Assay: Cytotoxicity against human COLO205 cells by sulforhodamine B method
Format: functional

Row | Compound | GI50 [nM]
16 | COc1cc2c(cc1OCc1cn(CCCCCOc3ccc4c(c3)CC[C@@H]3[C@@H]4CC[C@]4(C)[C@@H](O)CC[C@@H]34)nn1)N=C[C@@H]1CC(F)(F)CN1C2=O | 160

System: A2780
Assay: Cytotoxicity against human A2780 cells by sulforhodamine B method
Format: functional

Row | Compound | GI50 [nM]
17 | COc1cc2c(cc1OCc1cn(CCCCCOc3ccc4c(c3)CC[C@@H]3[C@@H]4CC[C@]4(C)[C@@H](O)CC[C@@H]34)nn1)N=C[C@@H]1CC(F)(F)CN1C2=O | 1800

System: MCF7
Assay: Cell cycle arrest in human MCF7 cells assessed as accumulation at G0 phase using propidium iodide staining at 4 uM after 24 hrs by flow cytometry
Format: functional
Outline: as §1

Row | Compound | Activity [%]
18 | C[C@]12CC[C@@H]3c4ccc(O)cc4CC[C@H]3[C@@H]1CC[C@@H]2O [ESTRADIOL] | 0.83
19 | COc1cc2c(cc1OCc1cn(CCCCCOc3ccc4c(c3)CC[C@@H]3[C@@H]4CC[C@]4(C)[C@@H](O)CC[C@@H]34)nn1)N=C[C@@H]1CC(F)(F)CN1C2=O | 0.74

System: MCF7
Assay: Cell cycle arrest in human MCF7 cells assessed as accumulation at G1 phase using propidium iodide staining at 4 uM after 24 hrs by flow cytometry
Format: functional
Outline: as §1

Row | Compound | Activity [%]
20 | C[C@]12CC[C@@H]3c4ccc(O)cc4CC[C@H]3[C@@H]1CC[C@@H]2O [ESTRADIOL] | 50
21 | COc1cc2c(cc1OCc1cn(CCCCCOc3ccc4c(c3)CC[C@@H]3[C@@H]4CC[C@]4(C)[C@@H](O)CC[C@@H]34)nn1)N=C[C@@H]1CC(F)(F)CN1C2=O | 55

System: SiHa
Assay: Cytotoxicity against human SiHa cells by sulforhodamine B method
Format: functional

Row | Compound | GI50 [nM]
22 | COc1cc2c(cc1OCc1cn(CCCCCOc3ccc4c(c3)CC[C@@H]3[C@@H]4CC[C@]4(C)[C@@H](O)CC[C@@H]34)nn1)N=C[C@@H]1CC(F)(F)CN1C2=O | 1210
